Data taken from ChEMBL document CHEMBL1150167, “Sesquiterpenes from Ferula penninervis” (2002).

Tests used:
Type in all cases: functional
[1] = Inhibition of lipopolysaccharide IL1-beta production in human PMNC at 0.3 ug/mL by ELISA
Procedure, shortened: (§1)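 Cytokine (IL-1β, IL-2, IL-4, TNF) concentrations were measured directly by ELISA in the culture supernatants. The paper attributes the cytokines to macrophages in the culture.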

[2] = Inhibition of lipopolysaccharide IL2 production in human PMNC at 0.3 ug/mL by ELISA; procedure, shortened: as §1
[3] = Inhibition of lipopolysaccharide TNFalpha production in human PMNC at 0.3 ug/mL by ELISA; procedure, shortened: as §1
[4] = Inhibition of lipopolysaccharide IL4 production in human PMNC at 0.3 ug/mL by ELISA; procedure, shortened: as §1

## C[C@]12C=CC(=O)C=C1CC[C@@H]1[C@@H]2[C@@H](O)C[C@@]2(C)[C@H]1CC[C@]2(O)C(=O)CO [PREDNISOLONE]
[1]
  inhibition at 0.3 µg/mL: 24.8%
[2]
  inhibition at 0.3 µg/mL: 30.6%
[3]
  inhibition at 0.3 µg/mL: 47.9%
[4]
  inhibition at 0.3 µg/mL: 40.7%
